In brackets after ≈: the same amount, converted by molar mass. Activity calls are given as the source filed them. The rule behind the calls is not given here.

The subject of one series is LoVo. The experiment in a line: Growth inhibition of human LoVo cells incubated for 72 hrs by CellTiter-Glo luminescent cell viability. The class given is functional.
Series [1] deals with COLO 205. Put plainly: Growth inhibition of human COLO205 cells incubated for 72 hrs by CellTiter-Glo luminescent cell viability. The class given is functional. To be noted: COLO 205, 72 h. On the technique in general: ATP-based viability assays read luminescence as a measure of living cells.
Series [2] is described as follows: Selectivity index, ratio of GI50 for human CCD-18Co cells to GI50 for human COLO205 cells.
The nature of series [3]: Cytotoxicity against human CCD-18Co cells assessed as reduction in cell viability incubated for 72 hrs by CellTiter-Glo luminescent cell viability. The class given is cell-based.
Series [4] can be described thus: Selectivity index, ratio of GI50 for human CCD-18Co cells to GI50 for human LoVo cells.
Series [5] has as its system CWR22R. The experiment in a line: Antiproliferative activity human 22Rv1 cells assessed as reduction in Ki67 protein level at GI50 incubated for 48 hrs by DAPI staining based immunofluorescence assay. The class given is functional, cell-based.
Series [6] concerns PC-3. Put plainly: Growth inhibition of human PC3 cells incubated for 48 hrs by MTS assay. As to conditions: PC-3, 48 h. Type of series: functional. In outline: (§1)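 MTS viability on PC3 and 22RV1 prostate cancer cells after 48h incubation. […] DMSO control. Triplicates (N=3). One-way ANOVA with Dunnett's test, mean ± SEM, P<0.05.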
On the technique in general: Tetrazolium dyes change colour on reduction, which living cells bring about.

Series [7] relates to CWR22R. The experiment in a line: Growth inhibition of human 22Rv1 cells incubated for 48 hrs by MTS assay. Type of series: functional. As to conditions: 22Rv1, 48 h. In outline:
as §1

The subject of series [8] is COLO 205. The experiment in a line: Induction of apoptosis in human COLO205 cells assessed as activation of caspases 7 at GI50 by fluorescent inhibitor probe FAM-DEVD-FMK staining based fluorescence assay (reference value: 15.3%). The class given is functional. Set-up: scale not given: the % may be the effect or the level left. In outline: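 COLO-205 cells treated at the concentrations listed in the GI50 table. Active caspases 3 and 7 labelled with the fluorescent inhibitor probe FAM-DEVD-FMK and read by flow cytometry. Untreated negative control, camptothecin positive control. Triplicate (N=3), P<0.05 versus vehicle.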

The subject of series [9] is COLO 205. The experiment in a line: Induction of apoptosis in human COLO205 cells at GI50 incubated for 24 hrs by Annexin V-FITC/Hoechst/propidium iodide staining based cell counting method (reference value: 10.7%). Type of series: functional.
For series [10], the system named is PC-3. The experiment in a line: Antiproliferative activity human PC3 cells assessed as reduction in Ki67 protein level at GI50 incubated for 48 hrs by DAPI staining based immunofluorescence assay. Type of series: functional, cell-based.
Series [11] is described as follows: Inhibition of TNFalpha-induced NFkappaB activation in human HEK293 cells preincubated for 16 hrs followed by TNFalpha addition and measured after 6 hrs by luminescence based assay. Type of series: cell-based.

In general, GI50 refers to the concentration at which growth is held to half of that of the control. `CC(C)(C)OC(=O)N1C/C(=C\c2cccc(O)c2)C(=O)/C(=C/c2cccc(O)c2)C1`: the GI50 in the series with LoVo was found to be 4.1 µg/mL (≈ 10.1 µM); in the series with COLO 205 [1], 11.7 µg/mL (≈ 28.7 µM). For the same compound, the RatioGI50 is 0.5 in [2] and 1.6 in series [4]. The GI50 at 72 h in series [3] stood at 6.4 µg/mL (≈ 15.7 µM).

Regarding `COc1cc(/C=C/C(=O)/C=C/c2ccc(O)c(OC)c2)ccc1O`, the 50% growth inhibitory concentration (GI50) amounted to 10 µg/mL (≈ 30.6 µM) in the series with LoVo, 19.4 µg/mL (≈ 59.4 µM) in the series with COLO 205 [1], 24.8 µg/mL (≈ 76 µM) with PC-3 [6] and 22.7 µg/mL (≈ 69.6 µM) in the series on CWR22R [7]. Besides, the RatioGI50 in series [2] was determined as 0.8; in series [4], 1.5. Moreover, in the series on CWR22R [5], the result was Active. For the same compound, the GI50 at 72 h in series [3] came to 15.1 µg/mL (≈ 46.3 µM).

`CC[C@@]1(O)C(=O)OCc2c1cc1n(c2=O)Cc2cc3ccccc3nc2-1` [CAMPTOTHECIN]: the results for the Activity with COLO 205 [8] and in the series on COLO 205 [9] were 59.3% and 37.3%, respectively.

As for `CC(C)(C)OC(=O)N1C/C(=C\c2ccc(O)cc2)C(=O)/C(=C/c2ccc(O)cc2)C1`, the outcome in the series with PC-3 [10] and in the series on CWR22R [5] was Active. Also, the GI50 in the series on LoVo was determined as 3.5 µg/mL (≈ 8.59 µM); with COLO 205 [1], 20.9 µg/mL (≈ 51.3 µM); with PC-3 [6], 22.9 µg/mL (≈ 56.2 µM); in the series on CWR22R [7], 17.1 µg/mL (≈ 42 µM). The RatioGI50 in series [2] is 0.3; in [4], 1.8. Also, the GI50 at 72 h in series [3] is 6.4 µg/mL (≈ 15.7 µM).

A word on the IC50: it is the concentration that gives 50% inhibition. `CC(C)(C)OC(=O)N1C/C(=C\c2ccccc2C(F)(F)F)C(=O)/C(=C/c2ccccc2C(F)(F)F)C1`: the GI50 with LoVo is 4.6 µg/mL (≈ 8.99 µM); in the series on COLO 205 [1], 4.5 µg/mL (≈ 8.8 µM). Besides, the RatioGI50 in [2] and in series [4] was 1.7 throughout. Besides, the Activity in the series with COLO 205 [8] was determined as 31.5%; in the series with COLO 205 [9], 35%. Further, it took 27.2 µg/mL (≈ 53.2 µM) to reach half-maximal inhibition in [11] (IC50). Also, the GI50 at 72 h in [3] is 7.6 µg/mL (≈ 14.9 µM).

As to `COc1cc(/C=C/C(=O)CC(=O)/C=C/c2ccc(O)c(OC)c2)ccc1O` [CURCUMIN], the outcome with PC-3 [10] and in the series on CWR22R [5] was Active. In addition, the concentration for 50% growth inhibition (GI50) in the series with LoVo came out at 4.3 µg/mL (≈ 11.7 µM); in the series with COLO 205 [1] it was 12.7 µg/mL (≈ 34.5 µM); with PC-3 [6] it was 13.8 µg/mL (≈ 37.5 µM); in the series with CWR22R [7], 14.3 µg/mL (≈ 38.8 µM). Further, in series [11], the half-maximal inhibitory concentration (IC50) came out at 7.7 µg/mL (≈ 20.9 µM). The GI50 at 72 h in series [3] came out at 7.2 µg/mL (≈ 19.5 µM).

For `CC(=O)O[C@@]12CO[C@@H]1C[C@H](O)[C@@]1(C)C(=O)[C@H](O)C3=C(C)[C@@H](OC(=O)[C@H](O)[C@@H](NC(=O)OC(C)(C)C)c4ccccc4)C[C@@](O)([C@@H](OC(=O)c4ccccc4)[C@H]21)C3(C)C` [DOCETAXEL ANHYDROUS], the result with PC-3 [10] and with CWR22R [5] was Active. The GI50 in the series with PC-3 [6] amounted to 0.009 µg/mL (≈ 0.0111 µM); in the series with CWR22R [7], 0.006 µg/mL (≈ 0.00743 µM).

Regarding `CC(C)(C)OC(=O)N1C/C(=C\c2ccccc2)C(=O)/C(=C/c2ccccc2)C1`, the concentration for 50% growth inhibition (GI50) was 6.1 µg/mL (≈ 16.2 µM) in the series with LoVo and 34.7 µg/mL (≈ 92.4 µM) in the series on COLO 205 [1]. The values for the RatioGI50 in series [2] and in [4] were 0.4 and 2, respectively. Further, the concentration for 50% growth inhibition (GI50) at 72 h in series [3] came to 12.4 µg/mL (≈ 33 µM).

On to `COc1ccc(/C=C2\CN(C(=O)OC(C)(C)C)C/C(=C\c3ccc(OC)cc3OC)C2=O)c(OC)c1`, for which the 50% growth inhibitory concentration (GI50) in the series with LoVo is 2 µg/mL (≈ 4.04 µM); in the series on COLO 205 [1], 0.84 µg/mL (≈ 1.7 µM). In addition, the RatioGI50 in series [2] worked out at 1.4. The Activity is on record as 35.7% in the series with COLO 205 [8] and 62% in the series with COLO 205 [9]. The GI50 at 72 h in series [3] came to 1.2 µg/mL (≈ 2.42 µM).

For `COc1cc(/C=C2\CN(C(=O)OC(C)(C)C)C/C(=C\c3ccc(O)c(OC)c3)C2=O)ccc1O`, the GI50 in the series with LoVo came to 9.6 µg/mL (≈ 20.5 µM); in the series on COLO 205 [1], 27.4 µg/mL (≈ 58.6 µM). For the same compound, the RatioGI50 in series [2] is 0.7; in series [4], 1.9. Moreover, in series [3], the concentration for 50% growth inhibition (GI50) at 72 h is 18.3 µg/mL (≈ 39.1 µM).

The values above are taken from ChEMBL document CHEMBL4342435, “Synthesis of novel 4-Boc-piperidone chalcones and evaluation of their cytotoxic activity against highly-metastatic cancer cells” (Bioorg Med Chem Lett, 2020).
